The text below walks through data of paper PMC6851786 (Journal of Clinical Pharmacology, 2019).

The nature of one series: Safety assessment. The class given is in vivo, human (healthy adult subjects).
A short description of series [1]: Part 4: effect of CYP3A4 inducer rifampin on avadomide PK. In kind it is in vivo, human (healthy adult subjects). The settings on record: for Tmax / Vd/F / half-life / AUC(0-inf) / AUC(0-t) / Cmax: human, plasma; for AUC(0-inf): AUC0-inf; for AUC(0-inf) / AUC(0-t) / Cmax: Geometric LS Means; for AUC(0-t): AUC0-t. The gist of the method:
(§1)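 Open-label, nonrandomized, single-sequence crossover in healthy adults, each subject serving as own control. Plasma for test compound was taken predose and at 0.5, 1, 2, 3, 4, 6, 8, 12, 24, 48 and 72 h postdose and assayed by validated LC-MS/MS (LLOQ 1 ng/mL; range 1–400 ng/mL). Parameters came from noncompartmental analysis, including apparent volume. The ANOVA used ln AUC0-t, AUC0-inf and Cmax, with treatment fixed and subject random. Combination/alone geometric mean ratios are given with 90% CI.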

A short description of series [2]: Part 2: effect of CYP3A inhibitor itraconazole on avadomide PK. In kind it is in vivo, human (healthy adult subjects). The settings on record: for Tmax / Vd/F / half-life / AUC(0-inf) / AUC(0-t) / Cmax: human, plasma. The gist of the method: as §1
Series [3] can be described thus: Part 3: effect of CYP1A2 inhibitor fluvoxamine on avadomide PK. In kind it is in vivo, human (healthy adult subjects). Conditions: for Tmax / Vd/F / half-life / AUC(0-inf) / AUC(0-t) / Cmax: human, plasma; for AUC(0-inf): AUC0-inf; for AUC(0-inf) / AUC(0-t) / Cmax: Geometric LS Means; for AUC(0-t): AUC0-t. In outline:
as §1

The conditions of series [4]: cited from earlier work.
Another series deals with CYP3A4/5 and CYP1A2. Conditions: human liver microsomes; ref data on file; cited from earlier work.
For series [5] the following is noted: across the 0.5- to 3.5-mg dose range; cited from earlier work.
The conditions of series [6]: cited from earlier work. The source holds these as a separate data set.
For series [7] the following is noted: cited from earlier work. This is another data set of the same source.
For series [8] the following is noted: with the CYP1A2 inhibitor fluvoxamine; cited from earlier work.
The next series concerns CYP1A2. The settings on record: healthy subjects; cited from earlier work.
Setting [9] is: Part 2, following avadomide alone.
[10] abbreviates: Part 2, following avadomide plus itraconazole.
[11] abbreviates: Part 3, following avadomide alone.
Setting [12] is: Part 3, following avadomide plus fluvoxamine.
[13] abbreviates: Part 4, following avadomide plus rifampin.
Where [14] appears, read: avadomide + rifampin /avadomide.
Setting [15] is: oral, 3 mg, avadomide alone, Part 4, N 19, ANOVA.
Setting [16] is: oral, avadomide + rifampin, N 18, ANOVA.
Where [17] appears, read: avadomide + itraconazole/avadomide.
The mark [18] stands for this setting: avadomide + fluvoxamine/avadomide.
Where [19] appears, read: fluvoxamine coadministration versus alone.
[20] abbreviates: oral, 3 mg, avadomide alone, Part 3, N 18, ANOVA.
Setting [21] is: oral, avadomide + fluvoxamine, N 18, ANOVA.
Setting [22] is: Part 3, following fluvoxamine alone.
Setting [23] is: with the CYP3A4 inducer carbamazepine.
Where [24] appears, read: with the CYP3A inhibitor ketoconazole.
Setting [25] is: Part 4, following rifampin alone.

“Also recorded” adds a separate entry of the source. Where two headings read alike, the source gives them in different places.

Turning to `Cc1nc2cccc(N)c2c(=O)n1C1CCC(=O)NC1=O` (centres unmarked) [Avadomide], the “number of TEAEs reported” value in the series “Safety assessment” (setting [9]) was 2 TEAEs; in the series “Safety assessment” (setting [10]), 2 TEAEs; in “Safety assessment” (setting [11]), 7 TEAEs; in “Safety assessment” (setting [12]), 9 TEAEs; in “Safety assessment” (setting [13]), 1 TEAE. Besides, the “subjects reporting TEAEs” value in “Safety assessment” (setting [9]) is reported as 10.5%; in “Safety assessment” (setting [10]), 10.5%; in the series “Safety assessment” (setting [11]), 15.8%; in the series “Safety assessment” (setting [12]), 38.9%; in the series “Safety assessment” (Part 4, after avadomide alone), “No subjects reported TEAEs”; in “Safety assessment” (setting [13]) it was 5.6%. Further, the “moderate TEAE of vomiting, considered related to the IP” value in the series “Safety assessment” (setting [11]) is recorded as 1 subject. Also, the tolerability result in “Safety assessment” (single oral dose of 3 mg alone or coadministered with fluvoxamine, itraconazole, or rifampin) was “well tolerated”; in series [4] (single oral doses of up to 15 mg, healthy subjects), “well tolerated”. Further, the “geometric mean ratio of AUC0-t to AUC0-inf” value is listed as “greater than 90%” in series [1] (avadomide 3 mg alone and with rifampin, 72-hour sampling); “greater than 90%” in series [2] (avadomide 3 mg alone and with itraconazole, 72-hour sampling); “greater than 90%” in series [3] (avadomide 3 mg alone and with fluvoxamine, 72-hour sampling). In addition, the “AUC0-inf, Ratio of Geometric LS Means” value in [1] (setting [14]) is listed as 62.83%; in series [3] (setting [18]), 154.81%. Further, the results for the “AUC0-t, Ratio of Geometric LS Means” value in [1] (setting [14]), in [2] (setting [17]) and in [3] (setting [18]) were 62.34%, 100.54% and 160.35%, respectively. Also, the entries for the “Cmax, Ratio of Geometric LS Means” value in [1] (setting [14]), in series [2] (setting [17]) and in series [3] (setting [18]) were 88.17%, ~93.64% and 107.59%, respectively. The Tmax came to 0.53 h in series [1] (oral); 0.55 h in [1] (po, 3 mg); 1 h in [2] (oral); 1 h in series [2] (po, 3 mg); 0.79 h in [3] (oral); 0.5 h in series [3] (po, 3 mg). The Tmax result in series [4] (single oral dose 3 to 15 mg, healthy adult subjects) was “approximately 1 hour”. In addition, the Vd/F in [1] (oral) is 57.3 L; in [1] (po, 3 mg), 55 L; in [2] (oral), 53.8 L; in series [2] (po, 3 mg), 54.7 L; in series [3] (oral), 54.3 L; in [3] (po, 3 mg) it was 55.2 L. Moreover, the half-life in series [1] (oral) is 6.08 h; in series [1] (po, 3 mg) it was 9.29 h; in [2] (oral) it was 8.79 h; in series [2] (po, 3 mg) it was 8.94 h; in series [3] (oral) it was 13.7 h; in [3] (po, 3 mg), 9.16 h. Also, the AUC(0-inf) was 733 ng·h/mL in series [1] (setting [15]); 460 ng·h/mL in series [1] (setting [16]); 708 ng·h/mL in series [2] (oral, 3 mg); 708 ng·h/mL in series [2] (po, 3 mg); 709 ng·h/mL in series [3] (setting [20]); 1100 ng·h/mL in series [3] (setting [21]). For the same compound, the AUC(0-t) in series [1] (setting [15]) was determined as 687 ng·h/mL; in series [1] (setting [16]) it was 428 ng·h/mL; in series [2] (oral, 3 mg) it was 675 ng·h/mL; in series [2] (po, 3 mg) it was 675 ng·h/mL; in series [3] (setting [20]) it was 667 ng·h/mL; in series [3] (setting [21]), 1070 ng·h/mL. The Cmax in [1] (setting [15]) came to 74.8 ng/mL; in [1] (setting [16]) it was 65.9 ng/mL; in [2] (oral, 3 mg), 70.8 ng/mL; in series [2] (po, 3 mg) it was 70.8 ng/mL; in series [3] (oral, 3 mg, avadomide alone, Part 3, N 19, ANOVA), 70.2 ng/mL; in [3] (setting [21]), 75.6 ng/mL. For the same compound, in series [3] (setting [19]), the “decrease of apparent clearance” value was 34%. In addition, in series [3] (setting [19]), the “prolongation of avadomide t½” value is 50%. For the same compound, the “plasma avadomide t½ (without CYP inhibition)” value in series [4] (healthy subjects) is ~8 h. Also, in the series with CYP3A4/5 and CYP1A2, the “enzymes involved in oxidative metabolism” value was “major enzymes involved in the oxidative metabolism; also recorded: major isozymes involved in oxidative metabolism; also recorded: metabolized mainly by CYP3A and CYP1A2 in vitro”. In addition, the “plasma exposure versus dose” value in series [5] is “increased in a dose‐dependent manner”.
In the case of `COCCCC/C(=N\OCCN)c1ccc(C(F)(F)F)cc1` [fluvoxamine, reference compound], in “Safety assessment” (setting [22]), the “number of TEAEs reported” value stood at 11 TEAEs and the “subjects reporting TEAEs” value worked out at 31.6%.
In the case of `CCC(C)n1ncn(-c2ccc(N3CCN(c4ccc(OCC5COC(Cn6cncn6)(c6ccc(Cl)cc6Cl)O5)cc4)CC3)cc2)c1=O` (centres unmarked) [itraconazole, reference compound], in “Safety assessment” (Part 2, after itraconazole alone), the “subjects reporting TEAEs” value is reported as “No subjects reported TEAEs”.
For the compound `Nc1cccc2c1C(=O)N(C1CCC(=O)NC1=O)C2=O` (centres unmarked) [pomalidomide], in series [6], the metabolism and elimination entry was “primarily metabolized by CYP1A2 and CYP3A, with a low fraction excreted in urine as unchanged drug”. Also, the “AUC, % of that when administered alone” value in [7] (setting [23]) is reported as 79.7%; in series [7] (setting [24]), 118.8%; in series [8], 225.1%. Moreover, the “Cmax, % of that when administered alone” value was 75.0% in [7] (setting [23]), 107.3% in series [7] (setting [24]) and 123.7% in series [8].
In the case of `CO[C@H]1/C=C/O[C@@]2(C)Oc3c(C)c(O)c4c(O)c(c(/C=N/N5CCN(C)CC5)c(O)c4c3C2=O)NC(=O)/C(C)=C\C=C\[C@H](C)[C@H](O)[C@@H](C)[C@@H](O)[C@@H](C)[C@H](OC(C)=O)[C@@H]1C` [rifampin, reference compound], in “Safety assessment” (setting [25]), the “number of TEAEs reported” value stood at 5 TEAEs and the “subjects reporting TEAEs” value was found to be 22.2%. In addition, the “increase in conversion of caffeine to paraxanthine mediated by CYP1A2” value with CYP1A2 was 15%.

For orientation: Vd/F means the volume of distribution divided by bioavailability. In general, half-life refers to how long it takes for the measured level to halve. Higher therefore signals slow decline.
